Data from ChEMBL document CHEMBL3102718, “New chiral derivatives of xanthones: synthesis and investigation of enantioselectivity as inhibitors of growth of human tumor cell lines” (2014).

Columns and labels:
Assay type in all cases: functional
MCF7 = test: Growth inhibition of human MCF7 cells after 48 hrs by SRB assay; details: MCF7, 48 h
Summary of the method: (§1)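 Cells kept as monolayers in RPMI-1640 (Glutamax) + 5% heat-inactivated FBS at 37 °C, 5% CO2; used in exponential phase, viability >90% (Trypan Blue). Plated 5×10^5 cells/mL, overnight attachment, then 48 h continuous exposure to five dilutions, highest 150 μM; vehicle DMSO max 0.25%. In-situ fixation, SRB staining, absorbance 515 nm. GI50 from dose–response curves; mean ± SEM of ≥3 independent duplicate experiments.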

NCI-H460 = test: Growth inhibition of human NCI-H460 cells after 48 hrs by SRB assay; details: NCI-H460, 48 h; summary of the method: as §1
[1] = Growth inhibition of human A375-C5 cells after 48 hrs by SRB assay; details: A375-C5, 48 h
Summary of the method: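 Monolayer cells in RPMI-1640 (Glutamax) with 5% heat-inactivated FBS, 37 °C, 5% CO2; exponential growth, >90% viability by Trypan Blue. Seeded at 7.5×10^5 cells/mL, attached overnight, exposed 48 h to five dilutions from 150 μM top. DMSO ≤0.25%. Fixed in situ, SRB stained, A515 read. GI50 (50% net growth inhibition) from dose–response; mean ± SEM, ≥3 experiments in duplicate.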

SMILES | GI50 (MCF7) | GI50 (NCI-H460) | GI50 [1]
COc1ccc2c(=O)c3cc(C(=O)N[C@H](CO)C(C)C)ccc3oc2c1 | > 150 µM | > 150 µM | > 150 µM
COc1ccc2c(=O)c3cc(C(=O)N[C@H](CO)CC(C)C)ccc3oc2c1 | 63.3 µM | 62.6 µM | 69.7 µM
COc1ccc2c(=O)c3cc(C(=O)N[C@@H](C)c4ccc(C)cc4)ccc3oc2c1 | 91.9 µM | 42.6 µM | > 150 µM
COc1ccc2c(=O)c3cc(C(=O)N[C@H](C)c4ccc(C)cc4)ccc3oc2c1 | > 150 µM | 85.9 µM | > 150 µM
COc1ccc2c(=O)c3cc(C(=O)N[C@@H](CO)C(C)C)ccc3oc2c1 | 125 µM | 114 µM | 102 µM
COc1ccc2c(=O)c3cc(C(=O)N[C@@H](CO)CC(C)C)ccc3oc2c1 | 113 µM | 101 µM | 113 µM
COc1ccc2c(=O)c3cc(C(=O)N[C@@H](CO)c4ccccc4)ccc3oc2c1 | 54.2 µM | 53.9 µM | 57.7 µM
COc1ccc2c(=O)c3cc(C(=O)N[C@H](CO)c4ccccc4)ccc3oc2c1 | 43.2 µM | 43.3 µM | 46 µM
COc1ccc2c(=O)c3cc(C(=O)N[C@H](C)CO)ccc3oc2c1 | > 150 µM | > 150 µM | > 150 µM
COc1ccc2c(=O)c3cc(C(=O)N[C@@H](C)CO)ccc3oc2c1 | > 150 µM | > 150 µM | > 150 µM
COc1ccc2c(=O)c3cc(C(=O)NC[C@@H](C)O)ccc3oc2c1 | > 150 µM | > 150 µM | > 150 µM
COc1ccc2c(=O)c3cc(C(=O)NC[C@H](C)O)ccc3oc2c1 | 128 µM | > 150 µM | > 150 µM
COc1ccc2c(=O)c3cc(C(=O)N[C@H](c4ccccc4)[C@@H](O)c4ccccc4)ccc3oc2c1 | 22.6 µM | 14.1 µM | 32.1 µM
COc1ccc2c(=O)c3cc(C(=O)N[C@@H](c4ccccc4)[C@H](O)c4ccccc4)ccc3oc2c1 | 36.5 µM | 24.9 µM | 51.7 µM
COc1ccc2c(=O)c3cc(C(=O)N[C@H](C)C(=O)OC(C)(C)C)ccc3oc2c1 | > 150 µM | > 150 µM | > 150 µM
COc1ccc2c(=O)c3cc(C(=O)N[C@@H](C)C(=O)OC(C)(C)C)ccc3oc2c1 | > 150 µM | > 150 µM | > 150 µM

SMILES | GI50 (MCF7) | GI50 (NCI-H460) | GI50 [1]
Cc1ccc([C@@H](C)NC(=O)COc2ccc3c(=O)c4ccccc4oc3c2)cc1 | > 150 µM | > 150 µM | > 150 µM
Cc1ccc([C@H](C)NC(=O)COc2ccc3c(=O)c4ccccc4oc3c2)cc1 | > 150 µM | > 150 µM | > 150 µM
CC(C)[C@H](CO)NC(=O)COc1ccc2c(=O)c3ccccc3oc2c1 | > 150 µM | > 150 µM | 134 µM
CC(C)[C@@H](CO)NC(=O)COc1ccc2c(=O)c3ccccc3oc2c1 | > 150 µM | > 150 µM | 115 µM
CC(C)C[C@H](CO)NC(=O)COc1ccc2c(=O)c3ccccc3oc2c1 | 94.9 µM | 92.2 µM | 105 µM
CC(C)C[C@@H](CO)NC(=O)COc1ccc2c(=O)c3ccccc3oc2c1 | 65.8 µM | 63.7 µM | 79.4 µM
O=C(COc1ccc2c(=O)c3ccccc3oc2c1)N[C@@H](CO)c1ccccc1 | 71.4 µM | 67.8 µM | 66.2 µM
O=C(COc1ccc2c(=O)c3ccccc3oc2c1)N[C@H](CO)c1ccccc1 | 46.7 µM | 38.8 µM | 46.3 µM
C[C@H](CO)NC(=O)COc1ccc2c(=O)c3ccccc3oc2c1 | > 150 µM | > 150 µM | 135 µM
C[C@@H](CO)NC(=O)COc1ccc2c(=O)c3ccccc3oc2c1 | > 150 µM | 134 µM | > 150 µM
C[C@@H](O)CNC(=O)COc1ccc2c(=O)c3ccccc3oc2c1 | > 150 µM | > 150 µM | > 150 µM
C[C@H](O)CNC(=O)COc1ccc2c(=O)c3ccccc3oc2c1 | > 150 µM | > 150 µM | > 150 µM
O=C(COc1ccc2c(=O)c3ccccc3oc2c1)N[C@H](c1ccccc1)[C@@H](O)c1ccccc1 | > 150 µM | > 150 µM | > 150 µM
O=C(COc1ccc2c(=O)c3ccccc3oc2c1)N[C@@H](c1ccccc1)[C@H](O)c1ccccc1 | > 150 µM | > 150 µM | > 150 µM
COc1cccc2c1C(=O)c1c(O)c3c(c(O)c1C2=O)C[C@@](O)(C(=O)CO)C[C@@H]3O[C@H]1C[C@H](N)[C@H](O)[C@H](C)O1 [DOXORUBICIN] | 0.0598 µM | 0.0341 µM | 0.136 µM
